These results are taken from ChEMBL document CHEMBL1155452, “Oncocin (VDKPPYLPRPRPPRRIYNR-NH2): a novel antibacterial peptide optimized against gram-negative human pathogens” (J Med Chem, 2010).

In one data set the test system is Micrococcus luteus. As to the kind of experiment: Antibacterial activity against Micrococcus luteus ATCC 10240 after 20 hrs by broth microdilution assay. The data set is classed as functional. The note with it: ATCC 10240, 20 h. Put shortly: (§1)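 Nutrient-broth overnight cultures diluted in 1% TSB; E. coli BL21AI 7.5 × 10^5 cells/well, M. luteus ATCC 10240 2 × 10^6 cells/well. Peptides serially 2-fold diluted in 1% TSB from 128 to typically 0.5 μg/mL. Incubation at 37 °C; A595 read after 20 ± 2 h. MIC is the lowest concentration with absorbance not above medium only. Triplicate.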
On the technique in general: Dilution methods test growth across graded concentrations, often in twofold steps.

A further data set deals with Escherichia coli. As to the kind of experiment: Antibacterial activity against Escherichia coli BL21 AI after 20 hrs by broth microdilution assay. The data set is classed as functional. The method, boiled down: as §1
A short description of data set [1]: Stability in 25% mouse serum assessed as half life at 75 ug/ml by MALDI-TOF-MS analysis. The data set is classed as ADME, cell-free. The method, boiled down:
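Peptide at 75 μg/mL final in pooled mouse serum (undiluted or 25% v:v aqueous), 37 °C. Triplicate aliquots taken at 0, 30, 60, 120 and 240 min and precipitated with 3% TCA on ice for 10 min. Supernatant neutralized with NaOH and analysed by RP-HPLC on C18 with TFA-containing gradient. Amounts expressed relative to 0 min; metabolites identified by MALDI-TOF-MS.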

In general, MIC refers to the least concentration at which growth counts as inhibited. Low readings indicate inhibition by little substance, high ones a need for much substance. Regarding H-VDKPPYLPRPKPPRRIYNNR-OH, the MIC against Micrococcus luteus and against Escherichia coli was 16 µg/mL each time.

A word on the half-life: it is the time needed for the level to fall by half in the phase considered. For H-VDKPPYLPRPRPPRRIYNR-OH, in data set [1], the half-life at 75 ug/ml is below 30 min. Also, the minimum inhibitory concentration (MIC) against Micrococcus luteus was found to be 64 µg/mL; with Escherichia coli, 32 µg/mL.

As for H-VDKPPYLPRPRPPRRIYNRN-NH2, the MIC with Micrococcus luteus was 128 µg/mL; in the data set on Escherichia coli it was 16 µg/mL.
